Source: ChEMBL document CHEMBL2157916, “Design and synthesis of potent hydroxyethylamine (HEA) BACE-1 inhibitors carrying prime side 4,5,6,7-tetrahydrobenzazole and 4,5,6,7-tetrahydropyridinoazole templates” (Bioorg Med Chem Lett, 2012)

Experiments:
[1] = Intrinsic clearance in human liver microsomes; assay type: ADME, Microsome; details: read-out: CLH
[2] = Apparent permeability across human Caco2 cells; assay type: ADME, cell-based; details: Caco-2
[3] = Ratio of drug uptake in brain to plasma in C57/B1 mouse at […], sc administered for 24 hrs; assay type: ADME, organism-based; details: read-out: BPR
[4] = Plasma concentration in C57/B1 mouse at 20 umol/kg, iv at 0.5 hrs; assay type: ADME, organism-based
Procedure, shortened: (§1)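 Male C57/B1 mice dosed iv at 20 μmol/kg. Brain and plasma exposure measured 0.5 h after dose, with brain levels followed up to 6 h after dose.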

[5] = Drug uptake in C57/B1 mouse brain at 20 umol/kg, iv at 0.5 hrs; assay type: ADME, organism-based; details: read-out: Drug uptake; procedure, shortened: as §1
[6] = Plasma concentration in C57/B1 mouse at […], sc administered for 24 hrs; assay type: ADME, organism-based
[7] = Drug uptake in C57/B1 mouse brain at 20 umol/kg, iv up to 6 hrs; assay type: ADME, organism-based; details: read-out: Drug uptake; procedure, shortened: as §1

With `CC(=O)N[C@@H](Cc1ccccc1)[C@H](O)CNC1CC(C)(C)Oc2sc(CC(C)(C)C)cc21` (mixture of isomers) as the compound, how does the microsomal CLint [1] read?
The microsomal CLint was 82 µL/min/mg.

And the Papp [2]?
Its Papp is 5.6 ×10⁻⁶ cm/s.

What does the source list for `CC(=O)N[C@@H](Cc1ccccc1)[C@H](O)CNC1CC(C)(C)Cc2nn(CC(C)(C)C)cc21` (mixture of isomers)?
microsomal CLint [1]: 25 µL/min/mg; Kp at 24 h [3]: 0.69; concentration at 0.5 h [4]: 4750 nM; concentration at 0.5 h [5]: 200 nM; concentration at 24 h [6]: 450 nM; Papp [2]: 1.5 ×10⁻⁶ cm/s; concentration at 6 h [7]: 68 nM

With `CC(=O)N[C@@H](Cc1ccccc1)[C@H](O)CN[C@H]1CC(C)(C)Cn2nc(CC(C)(C)C)cc21` as the compound, how does the microsomal CLint [1] read?
Its microsomal CLint is 70 µL/min/mg.

And the Papp [2]?
Its Papp is 5 ×10⁻⁶ cm/s.

With `CC(=O)N[C@@H](Cc1ccccc1)[C@H](O)CNC1CC(C)(C)Cc2[nH]c(CC(C)(C)C)nc21` (mixture of isomers) as the compound, how does the microsomal CLint [1] read?
Its microsomal CLint is 15 µL/min/mg.

With `CC(=O)N[C@@H](Cc1ccccc1)[C@H](O)CN[C@H]1CC(C)(C)Cc2nn(CC(C)C)cc21` as the compound, how does the microsomal CLint [1] read?
Its microsomal CLint is 16 µL/min/mg.

What about the Papp [2] of the same compound?
Its Papp is 1.6 ×10⁻⁶ cm/s.

What does the source list for `CC(=O)N[C@@H](Cc1ccccc1)[C@H](O)CN[C@H]1CC(C)(C)Oc2ccc(CC(C)(C)C)cc21`?
microsomal CLint [1]: 200 µL/min/mg; Papp [2]: 21 ×10⁻⁶ cm/s
